In ChEMBL document CHEMBL1123188, “5,5-Diaryl-2-thiohydantoins and 5,5-diaryl-N3-substituted-2-thiohydantoins as potential hypolipidemic agents” (1986):

Legend:
Assay type in all cases: functional
[1] = tested on: Rattus norvegicus; assay: Compound was tested for hypolipidemic activity in male Sprague-Dawley rats by measuring amount of liver cholesterol after administration of 400 mg dose per kg of diet
In short: (§1)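 Orotic acid liver-lipid model: groups of six male Sprague-Dawley rats unless noted. Test compound mixed into the orotic acid diet at the stated mg/kg diet. Diet and water ad libitum for 14 days, with growth and diet intake monitored. Impaired growth with normal intake was taken as toxicity. At sacrifice, liver homogenized in cold 0.63 M phosphate buffer, pH 7.4. Liver triglyceride and cholesterol reported as mg/g wet liver.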

[2] = tested on: Rattus norvegicus; assay: Compound was tested for hypolipidemic activity in male Sprague-Dawley rats by measuring amount of liver cholesterol after administration of 600 mg dose per kg of diet; in short: as §1
[3] = tested on: Rattus norvegicus; assay: Compound was tested for hypolipidemic activity in male Sprague-Dawley rats by measuring change in body weight after administration of 600 mg dose per kg of diet; in short: as §1
[4] = tested on: Rattus norvegicus; assay: Compound was tested for hypolipidemic activity in male Sprague-Dawley rats by measuring amount of liver triglyceride after administration of 200 mg dose per kg of diet; in short: as §1
[5] = tested on: Rattus norvegicus; assay: Compound was tested for hypolipidemic activity in male Sprague-Dawley rats by measuring amount of liver triglyceride after administration of 400 mg dose per kg of diet; in short: as §1
[6] = tested on: Rattus norvegicus; assay: Compound was tested for hypolipidemic activity in male Sprague-Dawley rats by measuring change in body weight after administration of 100 mg dose per kg of diet; in short: as §1
[7] = tested on: Rattus norvegicus; assay: Compound was tested for hypolipidemic activity in male Sprague-Dawley rats by measuring amount of liver cholesterol after administration of 200 mg dose per kg of diet; in short: as §1
[8] = tested on: Rattus norvegicus; assay: Compound was tested for hypolipidemic activity in male Sprague-Dawley rats by measuring change in body weight after administration of 400 mg dose per kg of diet; in short: as §1
[9] = tested on: Rattus norvegicus; assay: Compound was tested for hypolipidemic activity in male Sprague-Dawley rats by measuring amount of liver triglyceride after administration of 100 mg dose per kg of diet; in short: as §1
[10] = organism: Rattus norvegicus; assay: The concentration required to reduce liver triglyceride half-way from the average orotic acid level to the basal level
In short: (§2)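 Dose-response testing in the 14-day orotic acid diet model, six male Sprague-Dawley rats per group. Midpoint dose (mg/kg diet) read from dose-response curves as the dietary level that brings liver cholesterol or triglyceride half-way between the orotic-acid-fed control and a basal control given no orotic acid.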

[11] = tested on: Rattus norvegicus; assay: Compound was tested for hypolipidemic activity in male Sprague-Dawley rats by measuring amount of liver cholesterol after administration of 100 mg dose per kg of diet; in short: as §1
[12] = tested on: Rattus norvegicus; assay: Compound was tested for hypolipidemic activity in male Sprague-Dawley rats by measuring change in body weight after administration of 200 mg dose per kg of diet; in short: as §1
[13] = tested on: Rattus norvegicus; assay: Compound was tested for hypolipidemic activity in male Sprague-Dawley rats by measuring amount of liver triglyceride after administration of 600 mg dose per kg of diet; in short: as §1
[14] = organism: Rattus norvegicus; assay: The activity relative to DPTH in liver cholesterol
In short: (§3)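 Relative activity is the midpoint dose from the orotic acid rat dose-response curves compared against DPTH, with DPTH set to 1.00. Calculated separately for liver cholesterol and for liver triglyceride.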

[15] = organism: Rattus norvegicus; assay: The concentration required to reduce liver cholesterol half-way from the average orotic acid level to the basal level; in short: as §2
[16] = organism: Rattus norvegicus; assay: The activity relative to DPTH in liver triglyceride; in short: as §3
[17] = organism: Rattus norvegicus; assay: The activity relative to DPTH. in liver triglyceride.; in short: as §3
[18] = organism: Rattus norvegicus; assay: The activity relative to DPTH. […] in liver cholesterol.; in short: as §3
[19] = tested on: Rattus norvegicus; assay: Compound was tested for hypolipidemic activity in male Sprague-Dawley rats by measuring amount of liver cholesterol after administration of 750 mg dose per kg of diet; in short: as §1
[20] = tested on: Rattus norvegicus; assay: Compound was tested for hypolipidemic activity in male Sprague-Dawley rats by measuring amount of liver triglyceride after administration of 750 mg dose per kg of diet; in short: as §1
[21] = tested on: Rattus norvegicus; assay: Compound was tested for hypolipidemic activity in male Sprague-Dawley rats by measuring change in body weight after administration of 750 mg dose per kg of diet; in short: as §1
[22] = tested on: Rattus norvegicus; assay: Compound was tested for hypolipidemic activity in male Sprague-Dawley rats by measuring amount of liver cholesterol after administration of 770 mg dose per kg of diet; in short: as §1
[23] = tested on: Rattus norvegicus; assay: Compound was tested for hypolipidemic activity in male Sprague-Dawley rats by measuring change in body weight after administration of 770 mg dose per kg of diet; in short: as §1
[24] = tested on: Rattus norvegicus; assay: Compound was tested for hypolipidemic activity in male Sprague-Dawley rats by measuring amount of liver triglyceride after administration of 770 mg dose per kg of diet; in short: as §1
[25] = tested on: Rattus norvegicus; assay: Compound was tested for hypolipidemic activity in male Sprague-Dawley rats by measuring amount of liver cholesterol after administration of 729 mg dose per kg of diet; in short: as §1
[26] = tested on: Rattus norvegicus; assay: Compound was tested for hypolipidemic activity in male Sprague-Dawley rats by measuring amount of liver triglyceride after administration of 729 mg dose per kg of diet; in short: as §1
[27] = tested on: Rattus norvegicus; assay: Compound was tested for hypolipidemic activity in male Sprague-Dawley rats by measuring change in body weight after administration of 729 mg dose per kg of diet; in short: as §1
[28] = tested on: Rattus norvegicus; assay: Compound was tested for hypolipidemic activity in male Sprague-Dawley rats by measuring amount of liver triglyceride after administration of 735 mg dose per kg of diet; in short: as §1
[29] = tested on: Rattus norvegicus; assay: Compound was tested for hypolipidemic activity in male Sprague-Dawley rats by measuring change in body weight after administration of 735 mg dose per kg of diet; in short: as §1
[30] = tested on: Rattus norvegicus; assay: Compound was tested for hypolipidemic activity in male Sprague-Dawley rats by measuring amount of liver cholesterol after administration of 735 mg dose per kg of diet; in short: as §1
[31] = tested on: Rattus norvegicus; assay: Compound was tested for hypolipidemic activity in male Sprague-Dawley rats by measuring amount of liver cholesterol after administration of 635 mg dose per kg of diet; in short: as §1
[32] = tested on: Rattus norvegicus; assay: Compound was tested for hypolipidemic activity in male Sprague-Dawley rats by measuring change in body weight after administration of 635 mg dose per kg of diet; in short: as §1
[33] = tested on: Rattus norvegicus; assay: Compound was tested for hypolipidemic activity in male Sprague-Dawley rats by measuring amount of liver triglyceride after administration of 635 mg dose per kg of diet; in short: as §1

For `O=C1NC(=S)NC1(c1ccccn1)c1ccccn1`, the Liver cholesterol [1] was 2.8 mg/g, the Liver cholesterol [2] was 3 mg/g and the Body weight change [3] was 132 g. For the same molecule, the “Liver TG” value [4] was 72 mg/g, the “Liver TG” value [5] was 28 mg/g and the Body weight change [6] was 180 g. The Liver cholesterol [7] was 10.3 mg/g, the Body weight change [8] was 203 g and the “Liver TG” value [9] was 100 mg/g. For the same molecule, the Midpoint dose [10] was 235 mg/kg, the Liver cholesterol [11] was 17 mg/g and the Body weight change [12] was 181 g. The “Liver TG” value [13] was 16 mg/g, the Relative activity [14] was 1.33 and the Midpoint dose [15] was 180 mg/kg. For the same molecule, the Relative activity [16] was 0.43.

Molecule `CCCCN1C(=O)C(c2ccccc2)(c2ccccc2)NC1=S` has a Liver cholesterol [1] of 10.7 mg/g, a TG [17] of 0.22 and a Liver cholesterol [2] of 4.2 mg/g. For the same molecule, the Body weight change [3] was 134 g, the “Liver TG” value [4] was 97 mg/g and the “Liver TG” value [5] was 70 mg/g. The Liver cholesterol [7] was 17.8 mg/g, the Body weight change [8] was 210 g and the Midpoint dose [10] was 450 mg/kg. For the same molecule, the TG [10] was 450 mg kg-1 diet, the Body weight change [12] was 185 g and the “Liver TG” value [13] was 19 mg/g. For the same molecule, the Cholesterol [18] was 0.71, the Relative activity [14] was 0.71 and the Cholesterol [15] was 340 mg kg-1 diet. It also gave a Midpoint dose [15] of 340 mg/kg and a Relative activity [16] of 0.22.

For `O=C1NC(=S)NC1(c1ccc(Cl)cc1)c1ccc(Cl)cc1`, the Liver cholesterol [19] was 13.2 mg/g, the “Liver TG” value [20] was 82 mg/g and the Body weight change [21] was 91 g.

For `O=C1N(c2ccccc2)C(=S)NC1(c1ccccc1)c1ccccc1`, the Liver cholesterol [22] was 8.6 mg/g, the Body weight change [23] was 91 g and the “Liver TG” value [24] was 42 mg/g.

In the case of `CCCCN1C(=O)C(c2ccccn2)(c2ccccn2)NC1=S`, the Liver cholesterol [25] is reported as 12.2 mg/g, the “Liver TG” value [26] is reported as 85 mg/g and the Body weight change [27] is reported as 140 g.

In the case of `COc1ccc(C2(c3ccc(OC)cc3)NC(=S)NC2=O)cc1`, the “Liver TG” value [28] is reported as 82 mg/g, the Body weight change [29] is reported as 135 g and the Liver cholesterol [30] is reported as 21.6 mg/g.

For `COc1ccc(C2(c3ccccc3)NC(=S)NC2=O)cc1` (racemic), the Liver cholesterol [31] was 23.1 mg/g, the Body weight change [32] was 144 g and the “Liver TG” value [33] was 70 mg/g.

With `O=C1NC(=S)NC1(c1ccccc1)c1ccc(O)cc1` (racemic) the Liver cholesterol [31] was 9.1 mg/g, the Body weight change [32] was 130 g and the “Liver TG” value [33] was 48 mg/g.

`O=C1NC(=S)NC1(c1ccccc1)c1ccccc1` [THIOPHENYTOIN] was tested, and the Liver cholesterol [2] was 3 mg/g, the Body weight change [3] was 136 g and the Midpoint dose [10] was 100 mg/kg. For the same molecule, the “Liver TG” value [13] was 16 mg/g, the Relative activity [14] was 1 and the Midpoint dose [15] was 240 mg/kg. It also gave a Relative activity [16] of 1.
